Experimental data published in article PMC2677188 (ACS chemical biology, 2009).
Values joined by “and” are separate entries in the source; they are usually repeats but may differ in a detail not shown here. Equal entries are not always repeated. Where two headings read alike, the source gives them in different places.

Tests used:
[1] = target: rTAAR1 (wild type rat TAAR1) (Rattus norvegicus, UniProt Q923Y9); test: In vitro cAMP agonist activity assay; assay type: cell-based
[2] = target: rTAAR1(M6.55T) (Rattus norvegicus, UniProt Q923Y9, M268T); test: cAMP agonist activity assay, rTAAR1; assay type: cell-based
[3] = target: rTAAR1(A5.42L) (Rattus norvegicus, UniProt Q923Y9, A193L); test: cAMP agonist activity assay, rTAAR1; assay type: cell-based; conditions: for decrease in potency versus wild type: rTAAR1(A5.42L)
How it was run: (§1)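 Site-directed TAAR1 mutants were stably expressed in HEK293 cells (transfected, selected with G418). cAMP was measured with a HitHunter cAMP XS kit over concentration-response curves. Responses were expressed relative to the reference agonist at 10 μM (set as 100%). EC50 and Emax were obtained by curve fitting, averaged over N independent triplicate experiments, with SEM.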

[4] = target: rTAAR1(N7.39Y) (Rattus norvegicus, UniProt Q923Y9, N287Y); test: cAMP agonist activity assay, rTAAR1; assay type: cell-based
[5] = target: T1, mTAAR1 (wild type mouse TAAR1) (Mus musculus, UniProt Q923Y8); conditions: wild type receptors; cited from earlier work
[6] = target: mTAAR1(Y4.56F) (Mus musculus, UniProt Q923Y8, Y153F); test: cAMP agonist activity assay, mTAAR1; assay type: cell-based; conditions: for increase in potency versus wild type: mTAAR1(Y4.56F)
How it was run: as §1

[7] = target: rTAAR1(A5.42T) (Rattus norvegicus, UniProt Q923Y9, A193T); test: cAMP agonist activity assay, rTAAR1; assay type: cell-based
How it was run: as §1

[8] = target: mTAAR1(Y7.39N) (Mus musculus, UniProt Q923Y8, Y287N); test: cAMP agonist activity assay, mTAAR1; assay type: cell-based
[9] = target: rTAAR1(M6.55T/N7.39Y) (Rattus norvegicus, UniProt Q923Y9, M268T/N287Y); test: cAMP agonist activity assay, rTAAR1; assay type: cell-based
[10] = target: mTAAR1(T6.55M/Y7.39N) (Mus musculus, UniProt Q923Y8, T268M/Y287N); test: cAMP agonist activity assay, mTAAR1; assay type: cell-based
[11] = target: rTAAR1(A5.42I) (Rattus norvegicus, UniProt Q923Y9, A193I); test: cAMP agonist activity assay, rTAAR1; assay type: cell-based; conditions: for decrease in potency versus wild type: rTAAR1(A5.42I)
How it was run: as §1

[12] = target: T1, mTAAR1 (wild type mouse TAAR1); test: In vitro cAMP agonist activity assay, wild type mTAAR1; assay type: cell-based
[13] = target: mTAAR1(T6.55M) (Mus musculus, UniProt Q923Y8, T268M); test: cAMP agonist activity assay, mTAAR1; assay type: cell-based
[14] = target: rTAAR1(F4.56Y) (Rattus norvegicus, UniProt Q923Y9, F153Y); test: cAMP agonist activity assay, rTAAR1; assay type: cell-based
How it was run: as §1

Chain of rTAAR1(A5.42T) (Q923Y9 whole entry A193T): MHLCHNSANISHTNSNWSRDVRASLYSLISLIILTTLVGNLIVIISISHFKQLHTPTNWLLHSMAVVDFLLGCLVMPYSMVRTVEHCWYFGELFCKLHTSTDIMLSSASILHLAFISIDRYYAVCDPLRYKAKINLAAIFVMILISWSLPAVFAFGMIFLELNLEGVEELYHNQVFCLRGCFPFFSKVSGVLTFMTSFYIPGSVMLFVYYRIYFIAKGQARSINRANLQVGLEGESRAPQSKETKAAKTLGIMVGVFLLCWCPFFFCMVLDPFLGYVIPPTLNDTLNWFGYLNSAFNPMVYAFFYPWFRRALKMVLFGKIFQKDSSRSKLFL
Chain of rTAAR1 (wild type rat TAAR1) (Q923Y9 whole entry): as the sequence (Q923Y9 whole entry A193T) above, with T193A counted along it
Chain of rTAAR1(A5.42I) (Q923Y9 whole entry A193I): as the sequence (Q923Y9 whole entry A193T) above, with T193I counted along it
Chain of mTAAR1(Y4.56F) (Q923Y8 whole entry Y153F): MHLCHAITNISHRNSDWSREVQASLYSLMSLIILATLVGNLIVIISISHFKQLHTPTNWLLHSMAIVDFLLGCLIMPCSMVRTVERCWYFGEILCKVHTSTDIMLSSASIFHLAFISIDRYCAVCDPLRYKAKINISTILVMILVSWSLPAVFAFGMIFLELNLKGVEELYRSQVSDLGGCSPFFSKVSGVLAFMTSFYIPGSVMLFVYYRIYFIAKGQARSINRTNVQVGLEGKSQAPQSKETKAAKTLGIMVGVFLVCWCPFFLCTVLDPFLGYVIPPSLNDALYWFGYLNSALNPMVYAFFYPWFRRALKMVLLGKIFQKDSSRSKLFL
T1 sequence (Q923Y8 whole entry): as the sequence (Q923Y8 whole entry Y153F) above, with F153Y counted along it
Chain of rTAAR1(A5.42L) (Q923Y9 whole entry A193L): as the sequence (Q923Y9 whole entry A193T) above, with T193L counted along it
Chain of rTAAR1(N7.39Y) (Q923Y9 whole entry N287Y): as the sequence (Q923Y9 whole entry A193T) above, with T193A, N287Y counted along it
Chain of rTAAR1(M6.55T/N7.39Y) (Q923Y9 whole entry M268T/N287Y): as the sequence (Q923Y9 whole entry A193T) above, with T193A, M268T, N287Y counted along it
Chain of rTAAR1(F4.56Y) (Q923Y9 whole entry F153Y): as the sequence (Q923Y9 whole entry A193T) above, with F153Y, T193A counted along it
Chain of mTAAR1(Y7.39N) (Q923Y8 whole entry Y287N): as the sequence (Q923Y8 whole entry Y153F) above, with F153Y, Y287N counted along it
Chain of mTAAR1(T6.55M/Y7.39N) (Q923Y8 whole entry T268M/Y287N): as the sequence (Q923Y8 whole entry Y153F) above, with F153Y, T268M, Y287N counted along it
Chain of rTAAR1(M6.55T) (Q923Y9 whole entry M268T): as the sequence (Q923Y9 whole entry A193T) above, with T193A, M268T counted along it
Chain of mTAAR1(T6.55M) (Q923Y8 whole entry T268M): as the sequence (Q923Y8 whole entry Y153F) above, with F153Y, T268M counted along it

NCCc1ccc(Oc2ccc(O)cc2)c(I)c1 [Compound 1, 3-Iodothyronamine]
EC50 ([1]; read-out: EC50 ± SEM, wild type rTAAR1, HEK293 cells, cAMP): 33 ± 3 nM | Emax ± SEM ([1]; wild type rTAAR1, Emax = 100 % is the activity of 1 at 10 mM (so in the source)): 100± 0% | rTAAR1 selectivity: fold more potent for rTAAR1 compared to mTAAR1 ([1]; wild type receptors): ~ 10 fold and 7–10 fold | EC50 ([2]; read-out: EC50 ± SEM): 129 ± 43 nM | Emax ± SEM ([2]; relative to 1): 100 ±0% | decrease in potency versus wild type [3]: 2 fold | Emax ± SEM ([3]; rTAAR1 A5.42L (Table 3a), relative to 1): 100 ± 0% | EC50 ([3]; read-out: EC50 ± SEM, rTAAR1 A5.42L (Table 3a)): 58 ± 16 nM | EC50 ([4]; read-out: EC50 ± SEM): 135 nM | Emax ± SEM ([4]; relative to 1): 100% | fold less potent for mTAAR1 compared to rTAAR1 [5]: 7 to 10 fold | increase in potency versus wild type [6]: 5 fold | fold less potent versus wild type ([7]; rTAAR1(A5.42T)): 3 fold | Emax ± SEM ([7]; rTAAR1 A5.42T, relative to 1): 100 ± 0% | EC50 ([7]; read-out: EC50 ± SEM, rTAAR1 A5.42T): 88 ± 13 nM | EC50 ([8]; read-out: EC50 ± SEM): 251 ± 43 nM | Emax ± SEM ([8]; relative to 1): 100 ± 0% | EC50 ([9]; read-out: EC50 ± SEM): 90 nM | Emax ± SEM ([9]; relative to 1): 100% | EC50 ([10]; read-out: EC50 ± SEM): 208 ± 60 nM | Emax ± SEM ([10]; relative to 1): 100 ± 0% | decrease in potency versus wild type [11]: 3 fold | Emax ± SEM ([11]; rTAAR1 A5.42I (Table 3a), relative to 1): 100 ± 0% | EC50 ([11]; read-out: EC50 ± SEM, rTAAR1 A5.42I (Table 3a)): 108 ± 14 nM | EC50 ([12]; read-out: EC50 ± SEM, wild type mTAAR1, HEK293 cells, cAMP): 314 ± 43 nM | improvement of potency at mTAAR1 on eliminating the β-phenyl ring of 2, 5 and 7 ([12]; wild type mTAAR1): 24- to 32 fold | Emax ± SEM ([12]; wild type mTAAR1, Emax = 100 % is the activity of 1 at 10 mM (so in the source)): 100 ± 0% | EC50 ([13]; read-out: EC50 ± SEM): 1420 ± 592 nM | Emax ± SEM ([13]; relative to 1): 100 ± 0%

NCCc1ccc(O)cc1 [Tyramine, tyramine]
EC50 [1]: 65 ± 1 nM | Emax ([1]; read-out: Emax ± SEM): 119 ± 7% | EC50 [3]: ~2000 nM | decrease in potency versus wild type [3]: 31 fold | Emax ([3]; read-out: Emax ± SEM): 102 ± 18% | EC50 [14]: 54 ± 11 nM | Emax ([14]; read-out: Emax ± SEM): 108 ± 6% | fold less potent for mTAAR1 compared to rTAAR1 [5]: 7 to 10 fold | EC50 [6]: 40 ± 13 nM | increase in potency versus wild type [6]: 7 fold | Emax ([6]; read-out: Emax ± SEM): 118 ± 8% | EC50 [7]: > 10000 nM | fold less potent versus wild type ([7]; rTAAR1(A5.42T)): 154 fold | less efficacious than wild type ([7]; rTAAR1(A5.42T)): 50% | Emax ([7]; read-out: Emax ± SEM): 69 ± 5% | EC50 [11]: > 10000 nM | decrease in potency versus wild type [11]: 154 fold | Emax ([11]; read-out: Emax ± SEM): 49 ± 7% | EC50 [12]: 271 ± 52 nM | Emax ([12]; read-out: Emax ± SEM): 110 ± 2%
